Converted amounts (≈) assume the structure as drawn. The source made the active and inactive calls. The rule behind the calls is not given here.
Tests used:
Escherichia coli [1] = test: Antibacterial activity against ampicillin/ciprofloxacin/gentamicin/tetracycline-resistant Escherichia coli 555 assessed as growth inhibition after 18 to 24 hrs by broth microdilution method; type: functional
Escherichia coli [2] = test: Bactericidal activity against ciprofloxacin-resistant Escherichia coli 72 by agar plating method; type: functional
Escherichia coli [3] = test: Bactericidal activity against ampicillin/kanamycin/trimethoprim/tetracyclin/ciprofloxacin/nalidixic acid-resistant Escherichia coli 81 by agar plating method; type: functional
Escherichia coli [4] = test: Bactericidal activity against chloramphenicol/ampicillin/kanamycin/trimethoprim/ciprofloxacin/nalidixic acid-resistant Escherichia coli 132 by agar plating method; type: functional
Escherichia coli [5] = test: Bactericidal activity against ampicillin/chloramphenicol/ciprofloxacin/gentamicin/tetracycline-resistant Escherichia coli 401 by agar plating method; type: functional
Escherichia coli [6] = test: Bactericidal activity against ampicillin/ciprofloxacin/gentamicin/tetracycline-resistant Escherichia coli 555 by agar plating method; type: functional
[7] = Inhibition of Escherichia coli DNA topoisomerase-1A using supercoiled pHOT1 plasmid DNA as substrate assessed as inhibition of DNA relaxation after 30 mins by agarose gel electrophoresis
Procedure, shortened: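 Supercoiled plasmid DNA incubated with E. coli Topo IA in the presence of compound at […]. Relaxation products were resolved by electrophoresis on 1% agarose gel.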

Escherichia coli [8] = test: Inhibition of Escherichia coli DNA gyrase using relaxed pHOT1 plasmid DNA as substrate assessed as inhibition of DNA supercoiling up to 100 uM after 30 mins by agarose gel electrophoresis
Homo sapiens = species: Homo sapiens; test: Inhibition of human DNA topoisomerase-1B using supercoiled pHOT1 plasmid DNA as substrate assessed as inhibition of DNA relaxation at 100 uM after 30 mins by agarose gel electrophoresis
Escherichia coli [9] = test: Antibacterial activity against Escherichia coli ATCC 25922 assessed as growth inhibition after 18 to 24 hrs by broth microdilution method; type: functional
Escherichia coli [10] = test: Antibacterial activity against ciprofloxacin-resistant Escherichia coli 72 assessed as growth inhibition after 18 to 24 hrs by broth microdilution method; type: functional
Escherichia coli [11] = test: Antibacterial activity against ampicillin/trimethoprim/nalidixic acid-resistant Escherichia coli 118 assessed as growth inhibition after 18 to 24 hrs by broth microdilution method; type: functional
Escherichia coli [12] = test: Antibacterial activity against chloroamphenicol/ampicillin/kanamycin/trimethoprim/ciprofloxacin/nalidixic acid-resistant Escherichia coli 85 assessed as growth inhibition after 18 to 24 hrs by broth microdilution method; type: functional
Escherichia coli [13] = test: Antibacterial activity against gentamicin/kanamycin/tetracycline/nalidixic acid-resistant Escherichia coli 360 assessed as growth inhibition after 18 to 24 hrs by broth microdilution method; type: functional
Escherichia coli [14] = test: Antibacterial activity against ampicillin/tetracycline/gentamicin-resistant Escherichia coli 451 assessed as growth inhibition after 18 to 24 hrs by broth microdilution method; type: functional
Escherichia coli [15] = test: Antibacterial activity against chloramphenicol/ampicillin/trimethoprim/ciprofloxacin/nalidixic acid-resistant Escherichia coli 59 assessed as growth inhibition after 18 to 24 hrs by broth microdilution method; type: functional
Escherichia coli [16] = test: Antibacterial activity against ampicillin/kanamycin/trimethoprim/tetracyclin/ciprofloxacin/nalidixic acid-resistant Escherichia coli 81 assessed as growth inhibition after 18 to 24 hrs by broth microdilution method; type: functional
Escherichia coli [17] = test: Antibacterial activity against chloramphenicol/ampicillin/kanamycin/trimethoprim/ciprofloxacin/nalidixic acid-resistant Escherichia coli 132 assessed as growth inhibition after 18 to 24 hrs by broth microdilution method; type: functional
Escherichia coli [18] = test: Antibacterial activity against chloramphenicol/ampicillin/kanamycin/trimethoprim/ciprofloxacin/nalidixic acid-resistant Escherichia coli 151 assessed as growth inhibition after 18 to 24 hrs by broth microdilution method; type: functional
Escherichia coli [19] = test: Antibacterial activity against ampicillin/chloramphenicol/ciprofloxacin/gentamicin/tetracycline-resistant Escherichia coli 401 assessed as growth inhibition after 18 to 24 hrs by broth microdilution method; type: functional
Escherichia coli [20] = test: Bactericidal activity against multidrug-resistant Escherichia coli IS 54 isolated from water source by agar plating method; settings: IS 54, Water
Escherichia coli [21] = test: Bactericidal activity against ampicillin/tetracycline/piperacillin-resistant Escherichia coli WB31 isolated from water source by agar plating method
Escherichia coli [22] = test: Bactericidal activity against ampicillin/trimethoprim/piperacillin-resistant Escherichia coli MKNJ isolated from water source by agar plating method
Escherichia coli [23] = test: Bactericidal activity against ampicillin/chloramphenicol/tetracycline/trimethoprim/ciprofloxacin-resistant Escherichia coli KK45 isolated from water source by agar plating method
Escherichia coli [24] = test: Antibacterial activity against multidrug-resistant Escherichia coli IS 54 isolated from water source assessed as growth inhibition after 18 to 24 hrs by broth microdilution method; settings: IS 54, Water
Escherichia coli [25] = test: Antibacterial activity against ampicillin/tetracycline-resistant Escherichia coli IP18 isolated from water source assessed as growth inhibition after 18 to 24 hrs by broth microdilution method
Escherichia coli [26] = test: Antibacterial activity against tetracycline/trimethoprim-resistant Escherichia coli IST isolated from water source assessed as growth inhibition after 18 to 24 hrs by broth microdilution method
Escherichia coli [27] = test: Bactericidal activity against cefazolinl/ampicillin/piperacillin/cefuroxime/cefepime/cefotaxime/tetracycline/ciprofloxacin-resistant Escherichia coli NG3 isolated from water source by agar plating method
Escherichia coli [28] = test: Bactericidal activity against cefazolinl/ampicillin/piperacillin/cefuroxime/cefepime/cefotaxime/tetracycline/trimethoprim-resistant Escherichia coli KK16 isolated from water source by agar plating method
Escherichia coli [29] = test: Antibacterial activity against ampicillin/tetracycline/piperacillin-resistant Escherichia coli WB31 isolated from water source assessed as growth inhibition after 18 to 24 hrs by broth microdilution method
Escherichia coli [30] = test: Antibacterial activity against ampicillin/trimethoprim/piperacillin-resistant Escherichia coli MKNJ isolated from water source assessed as growth inhibition after 18 to 24 hrs by broth microdilution method
Escherichia coli [31] = test: Antibacterial activity against ampicillin/trimethoprim/cefazolinl/piperacillin/cefuroxime/cefoxitine/cefepime/cefotaxime-resistant Escherichia coli KP21 isolated from water source assessed as growth inhibition after 18 to 24 hrs by broth microdilution method
Escherichia coli [32] = test: Antibacterial activity against cefazolinl/ampicillin/piperacillin/cefuroxime/cefepime/cefotaxime/tetracycline/trimethoprim-resistant Escherichia coli KK16 isolated from water source assessed as growth inhibition after 18 to 24 hrs by broth microdilution method

COc1ccc(-c2nc3ccc(-c4nc5ccc(N6CCN(c7ccncc7)CC6)cc5[nH]4)cc3[nH]2)cc1OC
MIC50 (Escherichia coli [1]): 16 µg/mL (≈ 30.1 µM)
MIC90 (Escherichia coli [1]): 58.6 µg/mL (≈ 110 µM)
MBC (Escherichia coli [2]): 2 µg/mL (≈ 3.76 µM)
MBC (Escherichia coli [3]): 4 µg/mL (≈ 7.52 µM)
MBC (Escherichia coli [4]): 4 µg/mL (≈ 7.52 µM)
MBC (Escherichia coli [5]): 2 µg/mL (≈ 3.76 µM)
MBC (Escherichia coli [6]): 64 µg/mL (≈ 120 µM)
IC50 [7]: 6.2 µM
inhibition (Escherichia coli [8]): inactive
inhibition (Homo sapiens): inactive
MIC50 (Escherichia coli [9]): 2 µg/mL (≈ 3.76 µM)
MIC90 (Escherichia coli [9]): 3.7 µg/mL (≈ 6.96 µM)
MIC50 (Escherichia coli [10]): 1 µg/mL (≈ 1.88 µM)
MIC90 (Escherichia coli [10]): 1.6 µg/mL (≈ 3.01 µM)
MIC50 (Escherichia coli [11]): 1 µg/mL (≈ 1.88 µM)
MIC90 (Escherichia coli [11]): 1.7 µg/mL (≈ 3.2 µM)
MIC50 (Escherichia coli [12]): 2 µg/mL (≈ 3.76 µM)
MIC90 (Escherichia coli [12]): 3.6 µg/mL (≈ 6.77 µM)
MIC50 (Escherichia coli [13]): 1 µg/mL (≈ 1.88 µM)
MIC90 (Escherichia coli [13]): 1.7 µg/mL (≈ 3.2 µM)
MIC50 (Escherichia coli [14]): 2 µg/mL (≈ 3.76 µM)
MIC90 (Escherichia coli [14]): 3.6 µg/mL (≈ 6.77 µM)
MIC50 (Escherichia coli [15]): 1 µg/mL (≈ 1.88 µM)
MIC90 (Escherichia coli [15]): 3.6 µg/mL (≈ 6.77 µM)
MIC50 (Escherichia coli [16]): 2 µg/mL (≈ 3.76 µM)
MIC90 (Escherichia coli [16]): 3.1 µg/mL (≈ 5.83 µM)
MIC50 (Escherichia coli [17]): 2 µg/mL (≈ 3.76 µM)
MIC90 (Escherichia coli [17]): 3.7 µg/mL (≈ 6.96 µM)
MIC50 (Escherichia coli [18]): 1 µg/mL (≈ 1.88 µM)
MIC90 (Escherichia coli [18]): 1.7 µg/mL (≈ 3.2 µM)
MIC50 (Escherichia coli [19]): 1 µg/mL (≈ 1.88 µM)
MIC90 (Escherichia coli [19]): 1.6 µg/mL (≈ 3.01 µM)
MBC (Escherichia coli [20]): 2 µg/mL (≈ 3.76 µM)
MBC (Escherichia coli [21]): 4 µg/mL (≈ 7.52 µM)
MBC (Escherichia coli [22]): 4 µg/mL (≈ 7.52 µM)
MBC (Escherichia coli [23]): 4 µg/mL (≈ 7.52 µM)
MIC50 (Escherichia coli [24]): 1 µg/mL (≈ 1.88 µM)
MIC90 (Escherichia coli [24]): 1.7 µg/mL (≈ 3.2 µM)
MIC50 (Escherichia coli [25]): 2 µg/mL (≈ 3.76 µM)
MIC90 (Escherichia coli [25]): 3.7 µg/mL (≈ 6.96 µM)
MIC50 (Escherichia coli [26]): 0.5 µg/mL (≈ 0.941 µM)
MIC90 (Escherichia coli [26]): 0.8 µg/mL (≈ 1.5 µM)
MBC (Escherichia coli [27]): 2 µg/mL (≈ 3.76 µM)
MBC (Escherichia coli [28]): 2 µg/mL (≈ 3.76 µM)
MIC50 (Escherichia coli [29]): 2 µg/mL (≈ 3.76 µM)
MIC90 (Escherichia coli [29]): 3.7 µg/mL (≈ 6.96 µM)
MIC50 (Escherichia coli [30]): 2 µg/mL (≈ 3.76 µM)
MIC90 (Escherichia coli [30]): 3.7 µg/mL (≈ 6.96 µM)
MIC50 (Escherichia coli [31]): 2 µg/mL (≈ 3.76 µM)
MIC90 (Escherichia coli [31]): 3.6 µg/mL (≈ 6.77 µM)
MIC50 (Escherichia coli [32]): 1 µg/mL (≈ 1.88 µM)
MIC90 (Escherichia coli [32]): 1.7 µg/mL (≈ 3.2 µM)

CCOc1ccc(-c2nc3ccc(-c4nc5ccc(N6CCN(CC)CC6)cc5[nH]4)cc3[nH]2)cc1
MIC50 (Escherichia coli [1]): 8 µg/mL (≈ 17.1 µM)
MIC90 (Escherichia coli [1]): 13.9 µg/mL (≈ 29.8 µM)
MBC (Escherichia coli [2]): 8 µg/mL (≈ 17.1 µM)
MBC (Escherichia coli [3]): 8 µg/mL (≈ 17.1 µM)
MBC (Escherichia coli [4]): 8 µg/mL (≈ 17.1 µM)
MBC (Escherichia coli [5]): 4 µg/mL (≈ 8.57 µM)
MBC (Escherichia coli [6]): 16 µg/mL (≈ 34.3 µM)
IC50 [7]: 5.8 µM
inhibition (Escherichia coli [8]): inactive
inhibition (Homo sapiens): Active
MIC50 (Escherichia coli [9]): 1.78 µg/mL (≈ 3.81 µM)
MIC90 (Escherichia coli [9]): 3.1 µg/mL (≈ 6.64 µM)
MIC50 (Escherichia coli [10]): 4 µg/mL (≈ 8.57 µM)
MIC90 (Escherichia coli [10]): 7.2 µg/mL (≈ 15.4 µM)
MIC50 (Escherichia coli [11]): 1 µg/mL (≈ 2.14 µM)
MIC90 (Escherichia coli [11]): 1.4 µg/mL (≈ 3 µM)
MIC50 (Escherichia coli [12]): 4 µg/mL (≈ 8.57 µM)
MIC90 (Escherichia coli [12]): 6.9 µg/mL (≈ 14.8 µM)
MIC50 (Escherichia coli [13]): 3 µg/mL (≈ 6.43 µM)
MIC90 (Escherichia coli [13]): 58.1 µg/mL (≈ 125 µM)
MIC50 (Escherichia coli [14]): 2 µg/mL (≈ 4.29 µM)
MIC90 (Escherichia coli [14]): 3.6 µg/mL (≈ 7.72 µM)
MIC50 (Escherichia coli [15]): 4 µg/mL (≈ 8.57 µM)
MIC90 (Escherichia coli [15]): 7.4 µg/mL (≈ 15.9 µM)
MIC50 (Escherichia coli [16]): 4 µg/mL (≈ 8.57 µM)
MIC90 (Escherichia coli [16]): 6.5 µg/mL (≈ 13.9 µM)
MIC50 (Escherichia coli [17]): 4 µg/mL (≈ 8.57 µM)
MIC90 (Escherichia coli [17]): 7.2 µg/mL (≈ 15.4 µM)
MIC50 (Escherichia coli [18]): 4 µg/mL (≈ 8.57 µM)
MIC90 (Escherichia coli [18]): 6.8 µg/mL (≈ 14.6 µM)
MIC50 (Escherichia coli [19]): 2 µg/mL (≈ 4.29 µM)
MIC90 (Escherichia coli [19]): 3.7 µg/mL (≈ 7.93 µM)
MBC (Escherichia coli [20]): 8 µg/mL (≈ 17.1 µM)
MBC (Escherichia coli [21]): 8 µg/mL (≈ 17.1 µM)
MBC (Escherichia coli [22]): 8 µg/mL (≈ 17.1 µM)
MBC (Escherichia coli [23]): 8 µg/mL (≈ 17.1 µM)
MIC50 (Escherichia coli [24]): 4 µg/mL (≈ 8.57 µM)
MIC90 (Escherichia coli [24]): 7.1 µg/mL (≈ 15.2 µM)
MIC50 (Escherichia coli [25]): 4 µg/mL (≈ 8.57 µM)
MIC90 (Escherichia coli [25]): 7.6 µg/mL (≈ 16.3 µM)
MIC50 (Escherichia coli [26]): 4 µg/mL (≈ 8.57 µM)
MIC90 (Escherichia coli [26]): 3.7 µg/mL (≈ 7.93 µM)
MBC (Escherichia coli [27]): 8 µg/mL (≈ 17.1 µM)
MBC (Escherichia coli [28]): 2 µg/mL (≈ 4.29 µM)
MIC50 (Escherichia coli [29]): 4 µg/mL (≈ 8.57 µM)
MIC90 (Escherichia coli [29]): 7.2 µg/mL (≈ 15.4 µM)
MIC50 (Escherichia coli [30]): 4 µg/mL (≈ 8.57 µM)
MIC90 (Escherichia coli [30]): 7.6 µg/mL (≈ 16.3 µM)
MIC50 (Escherichia coli [31]): 4 µg/mL (≈ 8.57 µM)
MIC90 (Escherichia coli [31]): 6.8 µg/mL (≈ 14.6 µM)
MIC50 (Escherichia coli [32]): 1 µg/mL (≈ 2.14 µM)
MIC90 (Escherichia coli [32]): 1.8 µg/mL (≈ 3.86 µM)
